The full list was thinned out, with hits kept by preference.
Fibroblast inh – blocks proliferation of human lung fibroblasts | viability, % at 10 µM | LL 47 human lung fibroblast viability, ATP luminescence; hits give low values | 85,000 compounds, 1.1% hits;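 active = viability at or below 50% in the single dose screen; inactive = viability above 50%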;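 note: compound exposure lasted 72 h before the ATP readout; 100% = median luminescence of untreated cell-only wells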
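Test system: LL 47 human lung fibroblasts; Quantity: 1,150 cells/well; Buffer or medium: IMEM plus 15% FBS; Dosing: tenfold compound dosing solution, DMSO at 0.1%; Timing: overnight cell rest, 72 h compound treatment at 37 °C; Detection: ATP-based CellTiter-Glo luminescent readout; Read-out basis: viability percentage against median untreated-cell control; Controls: cell-only wells, no compound.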
HCT116 bCat-KO – beta-catenin-lacking colon tumor cell growth suppression; HCT116 beta-catenin knockout viability, CellTiter-Glo, 60 h; hits give low values; viability, % at 10 µM; 140,000 compounds, 1.5% hits; AID 818;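 active = viability at or under a set limit, the compound median less 4 SD, cut at about 6% in these data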;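 note: 0% = Hyamine 1622 control at 20 µM and 100% = untreated cell control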
HCT116 PTEN-null – PTEN-deleted cell growth suppression | AID 827 | HCT116 PTEN-null viability, CellTiter-Glo, 60 h; hits give low values | 140,000 compounds, 1.2% hits | viability, % at 10 µM;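 active = viability at or below a set limit, 4 SD under the median of all tested compounds, cut at about 3.7% in these data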;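 note: PTEN knockout HCT116 line with beta catenin targeted HCT116 as companion control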
HUVEC prolif 384 – blocks proliferation of human endothelial cells. viability, % at 10 µM (by protocol). 86,000 compounds, 1.1% hits. HUVEC proliferation, CellTiter-Glo luminescence, 72 h; hits give low values;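 active = viability at or below 30%; inactive = viability above 30%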;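 note: 100% = median luminescence of DMSO-only cell control wells on each plate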
H69AR inhibit – blocks growth of human H69AR lung tumor cells. H69AR lung tumor viability, ATP luminescence, 72 h; hits give low values. viability, % at 10 µM. 85,000 compounds, 6% hits;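 active = viability at or below 40%; inactive = viability above 40%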;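 note: multidrug resistant small cell line overexpressing MRP-1 efflux transporter; 100% = mean luminescence of untreated control wells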
An asterisk follows results filed as active; . = no result given.

SMILES | Fibroblast inh | HCT116 bCat-KO | HCT116 PTEN-null | HUVEC prolif 384 | H69AR inhibit
O=C(c1ccco1)N1CCN(C(c2coc3ccc(Cl)cc3c2=O)c2nnnn2C2CCCC2)CC1 (configuration not stated) | 86.2 | . | . | 72.5 | 14.3*
Cc1cc(C)n(Cc2ccc(NC(=O)c3nn(C)cc3[N+](=O)[O-])cc2)n1 | . | 5.3* | 1.8* | . | .
O=C1CSC(=S)N1CC1CCCO1 (configuration not stated) | 93.2 | 68.4 | 61.1 | 95.0 | 19.9*
CC(O)/C=C/c1ccc2ccccc2n1 (configuration not stated) | 70.8 | 12.9 | 15.2 | 70.4 | 23.4*
Cc1cc(C)cc(NC(=O)/C=C/c2ccc([N+](=O)[O-])s2)c1 | . | 26.0 | 14.2 | . | .
N#Cc1ccc(N=c2ssnc2Cl)cc1 | 81.9 | 97.2 | 94.1 | 58.2 | 2.6*
COc1ccccc1-c1c(-c2ccc(OCC(=O)NN)cc2O)n[nH]c1C(F)(F)F | . | 76.3 | 78.8 | . | .
O=C(Nc1ccc(Cl)cc1C(F)(F)F)c1ccccc1 | . | 95.5 | 88.7 | . | .
Cc1[nH]c2ccccc2c1N=Nc1ccccc1C(=O)O | . | 86.2 | 88.5 | . | .
COc1ccc([N+](=O)[O-])cc1NC(=O)Cc1ccc(Cl)cc1 | . | 62.5 | 64.3 | . | .
O=C1C(C2=C(O)c3ccccc3C2=O)=Nc2ccccc21 | . | 7.6 | 2.8* | . | .
O=C(Nc1ccc(-c2noc(COc3ccccc3Cl)n2)cc1)c1ccco1 | 98.9 | 83.7 | 93.3 | 35.0 | 29.3*
CCOCCCNC(=O)c1cc2c(=O)n3cccc(C)c3nc2n1C | 55.3 | . | . | 51.3 | 33.6*
CC(Oc1ccc(Cl)cc1Cl)c1nc(-c2ccc(NC(=O)c3ccccn3)cc2)no1 (configuration not stated) | 88.5 | 54.9 | 53.2 | 44.9 | 28.6*
CC(NC(=O)Nc1ccc(Cl)c(Cl)c1)C(c1ccccc1)N1CCOCC1 (configuration not stated) | . | 24.4 | 15.2 | . | .
Cc1cccc(Nc2nc(N)c([N+](=O)[O-])c(N3CCCC(C)C3)n2)c1 (configuration not stated) | . | 9.5 | 2.8* | . | .
CC1=CC(C)(C)N(S(=O)(=O)c2ccc(C)cc2)c2ccccc21 | 51.5 | 17.8 | 16.3 | 63.4 | 28.2*
COc1cccc(C2CC(c3ccccc3OC)n3ncnc3N2)c1 (configuration not stated) | 91.4 | 90.4 | 95.0 | 91.5 | 31.3*
O=C(NCc1cccc(C(F)(F)F)c1)C1CC(c2c(Cl)cccc2Cl)=NO1 (configuration not stated) | . | 18.7 | 33.5 | . | .
COC(=O)c1ccc(CSc2nnc(C)n2N)o1 | . | 91.1 | 83.8 | . | .
O=S1(=O)C=C(Sc2nc3ccccc3s2)c2ccccc21 | 3.1* | 1.9* | 1.2* | 12.4* | 102.7
Cc1ccc(NC(=O)/C(=C/c2cccc([N+](=O)[O-])c2)NC(=O)C2CCCCC2)c(C)c1 | 9.6* | 63.7 | 67.4 | 33.0 | 26.7*
Cn1c(=O)c2c(SCc3ccccc3)nc(-c3ccco3)nc2n(C)c1=O | 63.4 | 73.0 | 63.5 | 66.6 | 50.5
COc1ccc(N=Cc2sc3ccccc3c2Cl)cc1 | . | 76.7 | 94.4 | . | .
CCOC(=O)Nc1ccc2c(c1)N(C(=O)CCN1CCOCC1)c1ccccc1S2=O (configuration not stated) | 73.5 | 8.6 | 15.6 | 72.9 | 1.9*
SMILES | Fibroblast inh | HCT116 bCat-KO | HCT116 PTEN-null | HUVEC prolif 384 | H69AR inhibit
CCOC(=O)C1=C(C)N=c2s/c(=C\c3ccncc3)c(=O)n2C1c1ccc2c(c1)OCO2 (configuration not stated) | 70.6 | 12.9 | 9.9 | 50.1 | 3.0*
O=C(NCc1ccccn1)c1ccc(COc2ccc(Cl)cc2)o1 | 96.2 | 4.3* | 6.2 | 96.3 | 101.0
Cc1cc(NS(=O)(=O)c2ccccc2)c(C)c(Cl)c1O | 81.9 | 2.3* | 2.2* | 81.8 | 79.8
O=C(CCCOc1ccc(Cl)cc1Cl)N/N=C/c1cccc([N+](=O)[O-])c1 | . | 43.0 | 28.7 | . | .
Cc1ccc(C2(C(F)(F)F)NC(=O)N3CCCN=C3S2)cc1 (configuration not stated) | 88.3 | 99.7 | 96.7 | 89.5 | 101.9
COc1cc(N=c2ssnc2Cl)cc(OC)c1OC | 47.5* | 86.2 | 89.4 | 56.0 | 1.7*
COC(=O)/C=C1\C(=O)N(c2nc3ccc(OC)cc3s2)C(=S)N1c1ccc(F)cc1 | . | 84.7 | 78.3 | . | .
CCOC(=O)N1CCN(C(=O)c2noc(C(C)C)c2[N+](=O)[O-])CC1 | . | 99.0 | 100.3 | . | .
CCCCCCNC(=O)CC(c1ccccc1)c1cc(Br)ccc1O (configuration not stated) | 93.8 | 76.0 | 76.0 | 11.4* | 47.3
Cc1ccc(NC(=O)COC(=O)CNC(=O)c2ccc3ccccc3c2)c([N+](=O)[O-])c1 | . | 94.0 | 91.6 | . | .
CN1CC(=O)NC1=NC(=O)c1cc(F)c(F)cc1Cl | 99.0 | 88.0 | 95.4 | 99.7 | 95.0
Cc1cc(-c2nnc3n2N=C(c2ccc(-c4ccccc4)cc2)CS3)n[nH]1 | 60.1 | 19.4 | 3.1* | 28.2* | 3.9*
COc1cc(NS(=O)(=O)c2ccc(Nc3nc(-c4ccccc4)cs3)cc2)nc(OC)n1 | . | 101.4 | 104.8 | . | .
COc1ccc(CCNC(=O)CSc2nnc(-c3ccc(F)cc3)c3ccccc23)cc1OC | . | 84.7 | 94.4 | . | .
O=C(Nc1cc(Cl)cc(Cl)c1)c1ccc(Cn2c(=O)[nH]c3ccsc3c2=O)cc1 | . | 70.6 | 81.8 | . | .
C=CCn1c(=O)c2ccc(C(=O)NCc3ccccc3)cc2n(Cc2ccc(C)cc2)c1=O | . | 86.0 | 79.9 | . | .
COc1ccc(-c2nc(N)ncc2Oc2ccccc2Br)c(O)c1 | 83.8 | 93.3 | 92.2 | 91.6 | 38.2*
N#CC1=C(N)C(C#N)(C#N)C(c2cccnc2)C2CC(c3ccccc3)CC=C12 (configuration not stated) | 44.2* | 82.9 | 82.4 | 5.9* | 1.6*
Cc1cc2cc(CN(Cc3ccco3)C(=O)NCc3ccccc3)c(=O)[nH]c2cc1C | 95.3 | 92.3 | 88.1 | 97.0 | 76.7
O=c1c2ccccc2sc2ccc(Cl)cc12 | . | 86.3 | 98.1 | . | .
CC(C)N1C(=O)/C(=C/c2nc3ccccc3c(=O)n2-c2ccccc2)c2ccccc21 | . | 2.5* | 2.1* | . | .
O=C(Nc1ccc(F)cc1)N(Cc1cccs1)Cc1cc2cc3c(cc2[nH]c1=O)OCO3 | . | 65.8 | 60.2 | . | .
CSc1nnc(-c2sc3cc(Cl)ccc3c2Cl)n1C | 92.9 | 63.6 | 73.8 | 62.2 | 26.7*
[O-][n+]1cccc2ncc3cscc3c21 | . | 99.5 | 104.3 | . | .
COc1ccc(NCc2nnc(SCC(=O)Nc3nc(-c4ccccc4)cs3)n2-c2ccccc2)cc1 | . | 1.3* | 1.8* | . | .
O=C(Nc1ccc(NC(=O)c2sc3ccccc3c2Cl)cc1)c1ccco1 | . | 1.4* | 1.5* | . | .
CS(=O)(=O)c1ccc2nc(NC(=O)c3ccco3)sc2c1 | . | 94.8 | 86.8 | . | .
CCOC1(C)OCC(=O)[C@]2(CCC3C4CCC5=CC(=O)C=CC5(C)C4C(=O)CC32C)O1 (some centres not stated) | . | 93.9 | 94.8 | . | .
Cc1ccccc1N/C=C/C(=C(C#N)C#N)N(C)C | . | 101.0 | 97.0 | . | .
CC(C)Oc1ccc(OCCNC2CCCC2)cc1 | . | 93.8 | 94.3 | . | .
